Test results reported in paper PMC2231817 (The Journal of General Physiology, 2000).
Residue numbers refer to the chain shown, from its start. Like-named read-outs stand apart in the source and are kept apart here. Blank lines part the entries; values can stand above or below the compound they belong to.

Legend:
[1] = ref Marsh and Phil 1990; cited from earlier work
[2] = molecular target: T1, CHM 3 rod/olfactory chimeric CNG channel (Bos taurus / Rattus norvegicus, UniProt Q00194+Q00195); assay: DAG dose-response on chimera CHM3, inside-out patches from Xenopus oocytes; format: biochemical, bovine/rat; conditions: saturating 2 mM cGMP, 4 patches
T1 sequence (Q00194 with tags, fused parts or gaps): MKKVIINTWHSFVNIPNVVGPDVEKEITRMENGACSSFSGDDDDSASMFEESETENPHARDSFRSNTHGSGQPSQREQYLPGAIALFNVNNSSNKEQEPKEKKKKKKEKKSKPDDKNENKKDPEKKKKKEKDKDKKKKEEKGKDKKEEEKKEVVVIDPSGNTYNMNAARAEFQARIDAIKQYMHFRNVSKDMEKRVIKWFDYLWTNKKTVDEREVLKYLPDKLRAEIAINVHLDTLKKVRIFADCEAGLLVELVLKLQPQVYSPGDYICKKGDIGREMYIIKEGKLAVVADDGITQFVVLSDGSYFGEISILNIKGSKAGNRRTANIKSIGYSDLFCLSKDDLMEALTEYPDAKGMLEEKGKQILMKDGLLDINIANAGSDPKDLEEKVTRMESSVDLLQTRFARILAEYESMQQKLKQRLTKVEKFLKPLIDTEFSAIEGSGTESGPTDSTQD
T1 sequence (Q00195 147-381): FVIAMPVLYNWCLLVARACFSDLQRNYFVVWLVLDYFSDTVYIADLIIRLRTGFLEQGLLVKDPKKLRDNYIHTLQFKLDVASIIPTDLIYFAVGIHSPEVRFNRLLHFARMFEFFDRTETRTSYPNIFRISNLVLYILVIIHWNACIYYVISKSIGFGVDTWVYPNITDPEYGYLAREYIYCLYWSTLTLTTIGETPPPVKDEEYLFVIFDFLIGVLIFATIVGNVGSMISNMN
In short: (§1)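 Chimera cRNA injected into Xenopus oocytes, held at 15°C overnight then 18°C for 1–10 d; vitelline membrane removed. […] 1,2-DiC8 from DMSO stock added stepwise to bath (0.05–48 μM; DMSO <1.2%). Leak-subtracted currents; Hill fit to averaged data, scaled to maximal inhibition.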

[3] = molecular target: T2, rat olfactory CNG channel (CNG2, α homomultimer) (Rattus norvegicus, UniProt Q00195); format: biochemical
T2 sequence (Q00195 1-664): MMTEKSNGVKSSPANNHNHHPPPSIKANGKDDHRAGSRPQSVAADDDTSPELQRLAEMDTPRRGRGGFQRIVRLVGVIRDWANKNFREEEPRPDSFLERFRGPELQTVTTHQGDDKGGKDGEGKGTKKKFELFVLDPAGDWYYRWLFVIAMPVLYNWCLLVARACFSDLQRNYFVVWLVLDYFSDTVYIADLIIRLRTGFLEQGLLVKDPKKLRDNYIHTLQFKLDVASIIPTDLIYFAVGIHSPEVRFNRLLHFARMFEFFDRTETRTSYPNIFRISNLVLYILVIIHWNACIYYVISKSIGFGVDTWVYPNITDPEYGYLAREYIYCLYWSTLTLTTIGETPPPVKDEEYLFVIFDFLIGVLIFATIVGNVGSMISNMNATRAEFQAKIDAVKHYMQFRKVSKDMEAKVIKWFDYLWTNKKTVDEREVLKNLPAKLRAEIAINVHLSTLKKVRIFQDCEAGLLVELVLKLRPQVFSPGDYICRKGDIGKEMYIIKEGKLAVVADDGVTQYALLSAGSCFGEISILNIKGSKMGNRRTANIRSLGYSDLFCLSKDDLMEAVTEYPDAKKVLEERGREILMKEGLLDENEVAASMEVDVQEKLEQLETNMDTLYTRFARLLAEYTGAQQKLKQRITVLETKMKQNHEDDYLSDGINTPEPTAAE

[4] = molecular target: T3, mutant rod CNG channel H468Q (H468Q and A483V), α homomultimer (Bos taurus, UniProt Q00194, A483V/H468Q); format: biochemical, bovine
T3 sequence (Q00194 1-690 H468Q/A483V): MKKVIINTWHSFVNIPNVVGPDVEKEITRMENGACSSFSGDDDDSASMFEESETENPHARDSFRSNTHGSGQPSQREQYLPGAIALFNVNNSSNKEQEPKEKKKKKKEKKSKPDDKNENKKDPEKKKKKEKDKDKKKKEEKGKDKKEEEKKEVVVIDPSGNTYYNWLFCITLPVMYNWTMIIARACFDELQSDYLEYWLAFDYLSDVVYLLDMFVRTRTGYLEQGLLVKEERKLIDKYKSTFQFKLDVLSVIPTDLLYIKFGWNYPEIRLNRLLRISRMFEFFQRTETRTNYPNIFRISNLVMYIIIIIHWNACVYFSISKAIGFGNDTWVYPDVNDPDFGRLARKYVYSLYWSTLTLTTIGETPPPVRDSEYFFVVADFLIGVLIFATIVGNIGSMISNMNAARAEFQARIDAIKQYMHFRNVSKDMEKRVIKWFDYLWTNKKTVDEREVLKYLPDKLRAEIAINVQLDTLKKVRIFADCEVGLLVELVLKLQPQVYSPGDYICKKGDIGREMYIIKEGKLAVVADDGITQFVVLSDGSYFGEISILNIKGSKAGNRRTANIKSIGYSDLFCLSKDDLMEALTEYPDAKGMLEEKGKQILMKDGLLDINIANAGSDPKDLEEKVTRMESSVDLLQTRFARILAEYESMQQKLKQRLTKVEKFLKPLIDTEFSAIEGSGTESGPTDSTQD

[5] = molecular target: T4, CHM 11 rod/olfactory chimeric CNG channel (Bos taurus / Rattus norvegicus, UniProt Q00194+Q00195); assay: DAG dose-response on chimera CHM11, inside-out patches from Xenopus oocytes; format: biochemical, bovine/rat; conditions: saturating 2 mM cGMP, five patches
T4 sequence (Q00194 1-690): T3 sequence (Q00194 1-690 H468Q/A483V) with Q468H, V483A
T4 sequence (Q00195 1-664): T2 sequence (Q00195 1-664)
In short: as §1

[6] = molecular target: T5, mouse olfactory CNG channel (Mus musculus, UniProt Q62398); assay: Single-channel recording of olfactory channel with DAG; format: biochemical; conditions: +80 mV, saturating cGMP, with and without DAG
T5 sequence (Q62398 1-664): T2 sequence (Q00195 1-664) with P50S, Q69R, V77I, D115G, G118D, V297A, D611E, T661A, A662V
In short: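 Three to five continuous 1-s records per condition, filtered at 5 kHz and sampled at 25 kHz. Amplitude histograms from full records were fit with Gaussians to obtain mean single-channel current.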

[7] = molecular target: T6, CHM 13 rod/olfactory chimeric CNG channel (Bos taurus / Rattus norvegicus, UniProt Q00194+Q00195); assay: DAG dose-response on chimera CHM13, inside-out patches from Xenopus oocytes; format: biochemical, bovine/rat; conditions: saturating 2 mM cGMP, six patches
T6 sequence (Q00194 1-690): T3 sequence (Q00194 1-690 H468Q/A483V) with Q468H, V483A
T6 sequence (Q00195 1-664): T2 sequence (Q00195 1-664)
In short: as §1

[8] = molecular target: T7, bovine rod CNG channel (CNG1, α homomultimer) (Bos taurus, UniProt Q00194); format: biochemical
T7 sequence (Q00194 1-690): T3 sequence (Q00194 1-690 H468Q/A483V) with Q468H, V483A

[9] = system: rod and olfactory CNG channels; assay: Comparison of DAG analogues on cloned CNG channels; format: biochemical; conditions: data not shown
CNG channels = conditions: ref Fodor et al. 1997; cited from earlier work

SMILES: CCCCCCCC(=O)OC[C@H](COP(=O)([O-])OCC[N+](C)(C)C)OC(=O)CCCCCCC [1,2-dioctanoyl phosphatidylcholine]
critical micelle concentration [1]: 270 µM

Hill coefficient n of DAG inhibition [2]: 1.6
factor of increase of cGMP K1/2 ([3]; 0.5 μM DAG): 2.2
reduction in the maximal current with DAG ([3]; 0.5 μM DAG, cGMP dose-response): 3%
inhibition of cGMP-activated current by DAG ([3]; 0.5 μM DAG, saturating 100 μM cGMP): small effect
Hill coefficient n of DAG inhibition ([3]; low cGMP (1.5 μM), single patch): 1.4
Hill coefficient n of DAG inhibition ([3]; saturating 100 μM cGMP): 1.4
INmax (maximal inhibition by DAG) ([3]; saturating 100 μM cGMP): 31%
suppression of cGMP-activated currents at high DAG ([3]; saturating (100 μM) cGMP, DAG as high as 12 μM): only partial suppression
difference between DAG IC50 of rod and olfactory channel ([3]; saturating cGMP, rod vs olfactory): approximately a fourfold difference
IC50 [4]: 330 nM
single-channel amplitude with DAG ([4]; +80 mV, saturating cGMP, with and without 0.25 μM DAG, patch with two channels): 2.1 pA
extent of inhibition by DAG ([4]; saturating cGMP): fully inhibited
Hill coefficient n of DAG inhibition [5]: 1.6
single-channel amplitude with DAG [6]: 3.2 pA
Hill coefficient n of DAG inhibition [7]: 2.8
factor of increase of cGMP K1/2 ([8]; 0.5 μM DAG): 3.2
reduction in the maximal current with DAG ([8]; 0.5 μM DAG, cGMP dose-response): 29%
IC50 ([8]; IC50 for DAG inhibition, saturating 2 mM cGMP, 11 patches): 830 nM
Hill coefficient n of DAG inhibition ([8]; low cGMP (~30 μM), single patch): 1.3
DAG concentration completely suppressing cGMP-activated currents ([8]; saturating 2 mM cGMP): ~3 µM
Hill coefficient n of DAG inhibition ([8]; saturating 2 mM cGMP): 1.7
INmax (maximal inhibition by DAG) ([8]; saturating 2 mM cGMP): 100%
SMILES: CCCCCCCC(=O)OC[C@H](CO)OC(=O)CCCCCCC [DAG, 1,2-dioctanoyl-sn-glycerol]

SMILES: CCCCCCCC(=O)OCC(O)COC(=O)CCCCCCC [1,3-DiC8]
effectiveness of inhibition relative to 1,2-DiC8 [9]: just as effective as 1,2-DiC8

EC50 ([3]; read-out: K1/2 for activation by cGMP, with 0.5 μM DAG, +100 mV, single patch): 4000 nM
Hill coefficient n of cGMP activation ([3]; with 0.5 μM DAG): 2.8
Hill coefficient n of cGMP activation ([3]; without DAG): 2.8
SMILES: Nc1nc2c(ncn2[C@@H]2O[C@@H]3COP(=O)(O)O[C@H]3[C@H]2O)c(=O)[nH]1 [cGMP]

SMILES: CCCCNc1ccc(C(=O)OCCN(C)C)cc1 [tetracaine]
Hill coefficient of inhibition (CNG channels): ~1
